# Experimental data: ChEMBL document CHEMBL3102749, “Antiprotozoal activity of dicationic 3,5-diphenylisoxazoles, their prodrugs and aza-analogues” (Bioorg Med Chem, 2014)
# The source made the active and inactive calls. The calls are words filed in the database; no cut-off is given here.
# Columns and labels:
# [1] = tested on: Trypanosoma brucei rhodesiense; experiment: Trypanocidal activity against bloodstream form of Trypanosoma brucei rhodesiense STIB900 infected in NMRI mouse assessed as mean survival days at 5 mg/kg, ip qd administered for 4 days; type: functional
# Method in brief: (§1)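 Mice infected with T. b. rhodesiense STIB900 (acute model) dosed once daily for 4 consecutive days, ip (diamidines) or oral (prodrugs). Cure means survival to 60 days post infection without parasitemia relapse. Mean survival days post infection are averaged over all mice, with cured mice counted as >60 days.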
# [2] = tested on: Trypanosoma brucei rhodesiense; experiment: Trypanocidal activity against bloodstream form of Trypanosoma brucei rhodesiense STIB900 infected in NMRI mouse assessed as mean survival days at 20 mg/kg, ip qd administered for 4 days; type: functional; details: route intraperitoneal; method in brief: as §1
# [3] = tested on: Trypanosoma brucei rhodesiense; experiment: Trypanocidal activity against bloodstream form of Trypanosoma brucei rhodesiense STIB900 infected in NMRI mouse assessed as decrease in parasitemia at 5 mg/kg, ip qd administered for 4 days measured once per week until 60 days by microscopic analysis; type: functional, organism-based; design: dose 5 mg/kg
# Method in brief: (§2)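 Mice infected with T. b. rhodesiense STIB900 received one dose daily for 4 consecutive days, 4 mice per group. Diamidines were given intraperitoneally and prodrugs orally. The primary endpoint was cures per group: a mouse counted as cured if it survived 60 days post-infection without parasitemia relapse.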
# [4] = tested on: Trypanosoma brucei rhodesiense; experiment: Trypanocidal activity against bloodstream form of Trypanosoma brucei rhodesiense STIB900 infected in NMRI mouse assessed as decrease in parasitemia at 20 mg/kg, ip qd administered for 4 days measured once per week until 60 days by microscopic analysis; type: functional, organism-based; design: dose 20 mg/kg; method in brief: as §2
# [5] = tested on: Trypanosoma brucei rhodesiense; experiment: Trypanocidal activity against bloodstream form of Trypanosoma brucei rhodesiense STIB900 infected in NMRI mouse assessed as mean survival days at 100 mg/kg, po qd administered for 4 days; type: functional; method in brief: as §1
# [6] = tested on: Trypanosoma brucei rhodesiense; experiment: Trypanocidal activity against bloodstream form of Trypanosoma brucei rhodesiense STIB900 infected in NMRI mouse assessed as mean parasitemia relapse day at 5 mg/kg, ip qd administered for 4 days; type: functional; details: route intraperitoneal
# Method in brief: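 Mice infected with STIB900 received 4 consecutive daily intraperitoneal doses, 4 mice per group. The secondary endpoint was mean relapse day post-infection, which separates weaker compounds; mice surviving 60 days without parasitemia relapse were scored as cured.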
# [7] = tested on: Trypanosoma brucei rhodesiense; experiment: Antitrypanosomal activity against Trypanosoma brucei rhodesiense STIB900 assessed as growth inhibition after 70 hrs by Alamar blue assay; type: functional, organism-based; details: STIB900, 70 h
# [8] = Selectivity index, ratio of IC50 for rat L6 cells to IC50 for chloroquine/pyrimethamine-resistant Plasmodium falciparum K1 infected in human red blood cells; type: toxicity, cell-based; details: read-out: Ratio IC50
# Method in brief: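 Ratio of IC50 in L6 rat myoblast cytotoxicity assay to IC50 against P. falciparum K1; each IC50 is the mean of two independent assays.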
# Plasmodium falciparum = experiment: Antiplasmodial activity against chloroquine/pyrimethamine-resistant Plasmodium falciparum K1 infected in human red blood cells assessed as [3H]-hypoxanthine incorporation incubated for 48 hrs prior to [3H]-hypoxanthine addition measured after 24 hrs by liquid scintillation counting analysis; type: functional, organism-based
# [9] = Selectivity index, ratio of IC50 for rat L6 cells to IC50 for Trypanosoma brucei rhodesiense STIB900; type: toxicity, cell-based; details: read-out: Ratio IC50
# Method in brief: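 Ratio of IC50 in L6 rat myoblast cytotoxicity assay to IC50 against T. b. rhodesiense STIB900; each IC50 is the mean of two independent assays.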
# L6 = experiment: Cytotoxicity against rat L6 cells assessed as cell viability after 70 hrs by Alamar blue assay; type: cell-based; details: L6, 70 h
Compound,MSD ([1]; route intraperitoneal) [days],MSD [2] [days],Time [6] [days],IC50 [7] [nM],selectivity ratio [8],IC50 (Plasmodium falciparum) [nM],selectivity ratio [9],IC50 (L6) [µM],other results
Cl.Cl.N=C(N)c1ccc(-c2cc(-c3cccc(C(=N)N)c3)on2)cc1,>49.25,>51.25,–,–,–,–,–,–,–
Cl.Cl.N=C(N)c1cccc(-c2cc(-c3cccc(C(=N)N)c3)on2)c1,21.75,>58,–,–,–,–,–,–,Activity [3]: inactive
Cl.Cl.N=C(N)c1ccc(-c2cc(-c3cccc(C(=N)N)c3)no2)cc1,–,>29.25,–,–,–,–,–,–,Activity [4]: inactive
Cl.Cl.N/C(=N\O)c1ccc(-c2cc(-c3cccc(/C(N)=N/O)c3)on2)cc1,–,–,–,–,–,–,–,–,MSD [5]: >43.5 days
Cl.Cl.Cl.N=C(N)c1cccc(-c2cc(-c3ccc(C(=N)N)cc3Cl)on2)c1,–,>60,16,–,–,–,–,–,Activity [4]: Active; MSD [1]: inactive
Cl.Cl.N=C(N)c1ccc(-c2cc(-c3cc(C(=N)N)ccn3)no2)cc1,–,–,15.5,52.8,14200,5,1350,71.2,Activity [3]: inactive
COc1ccc(C(=N)N)cc1-c1cc(-c2ccc(C(=N)N)cc2)no1.Cl.Cl,>60,>60,–,–,–,–,–,–,Activity [4]: Active
Cl.N=C(N)c1cncc(-c2cc(-c3ccc(C(=N)N)nc3)no2)c1,>60,–,60,19.1,440,4.8,111,2.11,–
COc1cc(C(=N)N)ccc1-c1cc(-c2ccc(C(=N)N)cc2)no1.Cl.Cl,>48.75,>50.25,–,–,–,–,–,–,–
Cl.Cl.N=C(N)c1cncc(-c2cc(-c3ccc(C(=N)N)nc3)on2)c1,–,–,25.25,23.9,1400,3.5,206,4.91,Activity [3]: inactive
Cl.Cl.N/C(=N\O)c1ccc(-c2cc(-c3ccc(/C(N)=N/O)cc3)on2)cc1,–,–,–,–,–,–,–,–,MSD [5]: >40.5 days
COc1ccc(C(=N)N)cc1-c1cc(-c2ccc(C(=N)N)cc2)on1.Cl.Cl,>60,>60,–,–,–,–,–,–,Activity [4]: Active
Cl.Cl.N=C(N)c1ccc(-c2cc(-c3cccc(C(=N)N)c3)on2)nc1,>60,–,53,13.6,17400,7,8900,121,–
Cl.Cl.N=C(N)c1ccc(-c2cc(-c3cncc(C(=N)N)c3)no2)cc1,–,–,15,16,1170,3.7,270,4.32,–
